Measurements published in ChEMBL document CHEMBL1130185, “Search for DNA repair inhibitors: selective binding of nucleic bases-acridine conjugates to a DNA duplex containing an abasic site” (J Med Chem, 1997).

Key:
[1] = Deprotonation equilibrium constant for compound was determined; type: ADME
Method in brief: (§1)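 pKa values were determined by potentiometric titration of the acridine ligand at 5 × 10^-4 M across pH 2-12. The distribution of nonprotonated, mono-, bi- and higher protonated species was estimated graphically from the titration curves.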

[2] = Deprotonation equilibrium constant for compound was determined at pH<4; type: ADME; method in brief: as §1

Row | pKa [1] | pKa [2] | SMILES
1 | 10 | – | COc1ccc2nc3cc(Cl)ccc3c(NCCCNCCCN)c2c1
2 | 9.8 | 4 | COc1ccc2nc3cc(Cl)ccc3c(NCCCNCCCNCCn3cnc4c(N)nc(N)nc43)c2c1
